# PREPL inh – inhibits the human prolyl oligopeptidase-like enzyme. Q4J6C6. 320,000 compounds, 0.68% hits. inhibition, % at 5.96 µM. recombinant PREPL, fluorescence polarization activity-based probe; in the data active = inhibition above about 43%;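 note: 0% = enzyme with DMSO and 100% = wells lacking enzyme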
# PAFAH1B3 inh – PAFAH1B3 (human) inhibition. Q15102. recombinant PAFAH1B3, FP-rhodamine probe, fluorescence polarization. inhibition, % at 3.39 µM. 340,000 compounds, 0.28% hits;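 active = inhibition above the screen-wide average of all tested compounds plus 3 SD, cut at about 25% in these data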;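 note: 0% = enzyme with DMSO only and 100% = wells lacking PAFAH1B3 protein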
# PAFAH1B2 FP inh – blocks human PAF acetylhydrolase 1b catalytic subunit 2; P68402; recombinant PAFAH1B2, FP-rhodamine activity probe, fluorescence polarization; inhibition, % at 3.39 µM; 340,000 compounds, 1.2% hits;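 active = inhibition above the mean of all tested compounds plus 3 SD, cut at about 24% in these data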;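 note: 0% = enzyme with DMSO and 100% = wells lacking PAFAH1B2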
# PAFAH2 inh – PAFAH2 (human) inhibition | Q99487 | inhibition, % at 3.39 µM | recombinant PAFAH2, FP-rhodamine activity probe, fluorescence polarization | 340,000 compounds, 0.99% hits;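 active = inhibition above the mean over all tested compounds plus 3 SD, cut at about 30% in these data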;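 note: inhibitors block probe labeling of enzyme so polarization drops; 0% = enzyme with DMSO and 100% = wells lacking PAFAH2 protein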
# pPAFAH inh – pPAFAH (human) enzyme inhibition; 330,000 compounds, 1.5% hits; recombinant pPAFAH, FP-rhodamine probe fluorescence polarization; inhibition, % at 3.39 µM;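 active = inhibition above the mean inhibition across the screen plus 3 SD, cut at about 25% in these data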;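 note: inhibitors block binding of the rhodamine activity-based probe so polarization drops; 0% = enzyme with DMSO and 100% = wells lacking pPAFAH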
# Apaf-1 inh – human Apaf-1 inhibition; inhibition, % at 20 µM; O14727; AID 489030; 330,000 compounds, 0.71% hits; reconstituted apoptosome caspase-3 activity, DEVD-Rh110 fluorescence; active = inhibition of at least 40% at 20 µM;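 note: plate controls were DMSO wells for no effect and DEVD-CHO caspase inhibitor wells for full effect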
# Target sequence (O14727 whole entry, looked up): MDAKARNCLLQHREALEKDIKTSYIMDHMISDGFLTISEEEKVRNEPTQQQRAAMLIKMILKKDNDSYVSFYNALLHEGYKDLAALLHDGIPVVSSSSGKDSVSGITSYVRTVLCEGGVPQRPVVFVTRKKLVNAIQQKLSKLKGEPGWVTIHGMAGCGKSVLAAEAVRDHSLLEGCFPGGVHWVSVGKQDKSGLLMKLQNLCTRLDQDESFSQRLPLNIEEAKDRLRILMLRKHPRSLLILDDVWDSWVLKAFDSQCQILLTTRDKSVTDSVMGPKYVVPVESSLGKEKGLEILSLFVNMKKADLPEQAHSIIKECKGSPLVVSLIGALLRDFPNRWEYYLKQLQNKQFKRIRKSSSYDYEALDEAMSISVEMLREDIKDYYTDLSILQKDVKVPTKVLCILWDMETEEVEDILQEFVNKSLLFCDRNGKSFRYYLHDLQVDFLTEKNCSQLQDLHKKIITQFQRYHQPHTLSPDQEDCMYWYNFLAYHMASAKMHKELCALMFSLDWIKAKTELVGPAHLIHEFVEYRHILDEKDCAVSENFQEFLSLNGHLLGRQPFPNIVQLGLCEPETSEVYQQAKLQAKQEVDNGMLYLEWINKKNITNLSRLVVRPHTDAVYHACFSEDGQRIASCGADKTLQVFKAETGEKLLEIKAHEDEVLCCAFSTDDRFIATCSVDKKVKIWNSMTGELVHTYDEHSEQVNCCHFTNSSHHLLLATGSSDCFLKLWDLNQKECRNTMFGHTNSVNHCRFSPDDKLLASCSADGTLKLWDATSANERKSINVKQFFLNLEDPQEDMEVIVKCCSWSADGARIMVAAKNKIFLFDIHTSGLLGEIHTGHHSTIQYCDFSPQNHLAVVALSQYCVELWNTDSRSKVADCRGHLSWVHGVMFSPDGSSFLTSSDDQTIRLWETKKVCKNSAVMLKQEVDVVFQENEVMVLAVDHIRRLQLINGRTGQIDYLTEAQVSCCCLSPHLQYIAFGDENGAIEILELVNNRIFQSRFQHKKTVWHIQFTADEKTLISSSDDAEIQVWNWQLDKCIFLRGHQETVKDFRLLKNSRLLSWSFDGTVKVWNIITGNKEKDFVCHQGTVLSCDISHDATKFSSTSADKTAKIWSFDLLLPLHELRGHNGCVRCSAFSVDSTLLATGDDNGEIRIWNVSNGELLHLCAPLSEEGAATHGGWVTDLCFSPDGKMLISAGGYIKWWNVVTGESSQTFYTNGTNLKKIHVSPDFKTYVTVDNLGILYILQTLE
#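 Material: cell-free apoptosome with Apaf-1, procaspase-3 and caspase-9; Buffer or medium: Hepes pH 7.5 with detergent and BSA; Reagent: cytochrome c trigger plus (Z-DEVD)2-Rh110 caspase-3 substrate; Times: compound with Apaf-1, dATP, procaspase-3 30 min, then 50 min reaction, room temperature; Technique: Rh110 fluorescence intensity.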
# Apaf-1 inh conf – Apaf-1 inhibition, single-dose confirmed; shares compounds with Apaf-1 inh; reconstituted apoptosome, caspase-3 DEVD-Rh110 fluorescence; inhibition, % at 20 µM; 1,800 compounds, 25% hits;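 active = mean inhibition of at least 40% at 20 µM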;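 note: plate controls were DMSO wells for no effect and DEVD-CHO caspase inhibitor control wells for full effect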
# Rh110 quench – interferes with Rh110 fluorescence, flagging false Apaf-1 inhibitors; activation (fluorescence interference), % at 20 µM; 1,800 tested, under 10 active; shares compounds with Apaf-1 inh; AID 504615; Rh110 fluorescence interference, quenched caspase reaction;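 active = signal rise of 40% or more at 20 µM, treated as a fluorescence artifact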
# Apaf1 inh interf – Apaf-1 inhibitor counter-screen fluorescence artifact; fluorescence interference counterscreen, Apaf-1 assay format; 460 tested, under 10 active; IC50, µM; shares compounds with Apaf-1 inh; call rule not given here
# * marks the source's active call; other numbers are inactive results; / = no result shown; ! = a repeat was not active. Rows were chosen to be rich in hits. Some 3.5% of all compounds tested hit in one or more screens of this group.
SMILES,PREPL inh,PAFAH1B3 inh,PAFAH1B2 FP inh,PAFAH2 inh,pPAFAH inh,Apaf-1 inh,Apaf-1 inh conf,Rh110 quench,others
CCOC(=O)c1cc2cc3ccccc3cc2[nH]1,21,3,4,2,3,58*,11,7,
COc1cccc(-c2sc3cc(OC)c(OC)cc3c2-c2ccc(OCCN3CCCCC3)cc2)c1,/,-1,2,4,3,66*,10,15,
COC(=O)CNC(=O)COC(=O)c1ccc(OC)c([N+](=O)[O-])c1,-4,10,3,-6,-2,-1,/,/,
COc1ccc(/C=N/NC(=O)c2nn(-c3ccccc3)c(=O)c3c(N)scc23)cc1,21,6,5,3,21,61*,40*,1,Apaf1 inh interf=>100
COC(=O)c1cc(C)nc2c1C(=O)C(=O)C=C2N1CCOCC1,43,73*,28*,56*,6,99*,100*,4,Apaf1 inh interf=>100
COc1ccccc1OCCNC(=O)c1cccc(S(=O)(=O)N2CCN(Cc3ccccc3)CC2)c1,13,6,5,-1,4,67*,49*,4,Apaf1 inh interf=>100
CN(C)CCCN(C(=O)CCc1ccccc1)c1nc2ccc(Cl)cc2s1,-48,12,7,-1,5,44*,12,10,
N#C/C(=C\c1ccc(OCc2ccc(F)cc2)cc1)C(=O)Nc1cccc(C(=O)O)c1,15,4,6,-22,1,8,/,/,
COc1ccc(-c2nnc3sc(-c4ccco4)nn23)cc1OC,-12,5,7,9,4,15,/,/,
COCCNC(=O)c1ccc2ccccc2n1,1,9,7,-4,3,-1,/,/,
COc1ccc(C(=O)OCC(=O)N2CCOCC2)cc1S(=O)(=O)N1CCOCC1,-4,0,-7,1,-1,-16,/,/,
Cc1ccc(OCCC(=O)OCC(=O)Nc2cc(C)cc(C)c2)cc1,-9,-2,5,-4,16,8,/,/,
CCOc1ccccc1C1NC(=O)c2ccccc2N1 (centres undefined),/,3,6,4,/,/,/,/,
COc1ccc(-n2c(SCC(=O)Nc3cc(C)on3)nc3c([nH]c4ccccc43)c2=O)cc1,7,1,-5,-8,-2,18,/,/,
CC1=NN(c2ccc(Cl)cc2)C(=O)C1C(c1ccccc1O)c1c(C)[nH]n(-c2ccc(Cl)cc2)c1=O (centres undefined),5,13,1,11,0,97*,42*,4,Apaf1 inh interf=>100
CN1CCc2nc(SCC(=O)Nc3cccc(F)c3)c(C#N)c(-c3cccs3)c2C1,31,9,-1,1,5,67*,10,3,
CCNc1nc(Oc2c(Cl)cccc2Cl)cc(C(F)(F)F)n1,1,-3,4,0,0,14,/,/,
COc1ccc(/C=C/C(=O)NC(C)CCc2ccccc2)cc1OC (centres undefined),12,4,0,0,6,-10,/,/,
Nc1ncc(Br)cc1S(=O)(=O)NCCC(=O)Nc1cccc(Cl)c1,-9,3,4,1,-4,-1,/,/,
Cc1cccc(/C(N)=N/OC(=O)Cc2cccc3ccccc23)c1,-7,0,-2,1,5,0,/,/,
COc1ccc(N2CCN(C(=O)c3ccc(COc4ccc5c(C)cc(=O)oc5c4)cc3)CC2)cc1,10,-5,1,-5,-4,58*,17,5,
COc1ccc(-c2oc3cc(O)c(OC)c(O)c3c(=O)c2OC)cc1O,/,8,3,10,/,/,/,/,
COc1ccccc1C1Nc2cccc3cccc(c23)N1,24,7,6,13,22,51*,31,7,
CN(C(=O)COC(=O)c1ccc(Cl)c(S(=O)(=O)N2CCCCCC2)c1)C1CCS(=O)(=O)C1 (centres undefined),16,2,3,4,1,-6,/,/,
COc1cc(C(C)=O)ccc1COc1ccc(C(=O)OCC(N)=O)cc1OC,-3,-1,0,2,-2,-8,/,/,
SMILES,PREPL inh,PAFAH1B3 inh,PAFAH1B2 FP inh,PAFAH2 inh,pPAFAH inh,Apaf-1 inh,Apaf-1 inh conf,Rh110 quench,others
O=C(O)c1ccc2c(=O)n3c(nc2c1)/C(=C/c1cccc(Cl)c1Cl)CC3,0,5,6,-4,-3,31,/,/,
O=C(O)CC1S/C(=N/N=C/c2ccc(-c3ccccc3[N+](=O)[O-])o2)NC1=O (centres undefined),-2,5,6,10,14,73*,21,2,
O=C(c1ccc([N+](=O)[O-])o1)N(Cc1nnc(-c2ccccc2Cl)o1)C1CC1,14,9,5,12,1,51*,41*,5,Apaf1 inh interf=>100
CN(C)CCCNC(=O)C(=O)Nc1cc2c3c(c1)CCC(=O)N3CCC2,10,5,4,-1,3,1,/,/,
Cn1c(C(=O)N2CCN(c3nc4ccccc4s3)CC2)cc2sccc21,7,2,-4,-7,2,41*,33,3,
O=C(Cn1cc(SCc2ccc(F)cc2)c2ccccc21)N1CCOCC1,13,9,5,2,12,4,/,/,
O=C(OCC(=O)N1CCOCC1)c1ccccc1SCC(=O)N1CCCC1,0,1,1,6,-1,-19,/,/,
Cc1oc2ccc(O)cc2c1C(=O)c1ccc(Br)cc1,-6,4,4,5,-1,5,/,/,
O=C1C(=O)c2c(C(=O)c3ccccc3)coc2-c2ccccc21,33,9,1,0,19,55*,36,14,
O=C(NCCCN1CCOCC1)c1ccc2c(c1)N(Cc1ccc(F)cc1)CCS2,26,15,4,6,5,15,/,/,
O=C(COc1ccc2c3c(c(=O)oc2c1)CCC3)N1CCN(c2ccc(F)cc2)CC1,-46,0,1,-4,8,42*,11,3,
COCCCNC(=O)c1c(N)n(-c2cccc(S(N)(=O)=O)c2)c2nc3ccccc3nc12,13,4,-2,7,8,43*,28,1,
COc1ccc(Cn2nc(-c3ccccc3)c(N3CCCCC3)cc2=O)cc1,-8,13,7,2,10,46*,17,10,
CCOC(=O)C1=C(COCCN)NC(C)=C(C(=O)OC)C1c1ccccc1Cl (centres undefined),4,10,-4,-3,3,49*!,8,-10,
N#CCCOC1(C#CCN2CCCC2)CCCCC1,-3,2,5,-6,8,-3,/,/,
O=C(Nc1ccc(N2CCCCC2)cc1)c1cc([N+](=O)[O-])cc([N+](=O)[O-])c1,-6,1,-2,4,0,-4,/,/,
COc1ccc(NC(=O)C2CC(c3ccc(Cl)cc3)=NO2)cc1OC (centres undefined),38,4,-2,6,-4,-12,/,/,
